From PubChem BioAssay
KCC2 mod: modulates chloride dependent transport by human KCC2. B-score of Tl+ flux slope (higher = more flux/activation; lower = inhibition) at 10 µM. Q9H2X9. KCC2 cells, thallium flux FluoZin-2 fluorescence. 2.2% of 190,000 active;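 active means thallium flux slope and its plate-corrected score both differing from the plate sample mean at a set confidence after two filtering rounds, in either direction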;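 further: slope of fluorescence scaled to starting intensity during 10 to 20 s after thallium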
KCNQ1 act: human KCNQ1 channel potentiation or activation; CHO-K1 KCNQ1, thallium flux FluxOR fluorescence; hits give high values; B-score at 10 µM; 0.35% of 310,000 active; AID 2648; P51787;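 active means fluorescence ratio B-score, a plate-corrected score, at least three library SD, with initial intensity B-score within 5 SD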
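Schedule – 37 °C overnight plating, 90-min dark dye load, 20-min compound pretreatment · System – stable KCNQ1 CHO-K1 line · Probe or stimulus – thallium- and potassium-containing depolarizing buffer · Measured by – kinetic FluxOR fluorescence, 10 s baseline plus 110 s post-stimulus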
KCNQ1 inh: inhibitors of human KCNQ1 potassium channel; CHO-K1 KCNQ1, FluxOR thallium flux fluorescence; hits give high values; 1.3% of 310,000 active; B-score at 10 µM;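 active means compounds whose thallium flux B-score, printed positive for inhibition, exceeds three library SD while starting fluorescence stays within three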;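 further: channel opened by potassium depolarization with thallium stimulus after 20 min compound exposure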
KCNK9 block: blocks the human KCNK9 two-pore domain potassium channel. Q9NPC2. HEK293 KCNK9, FluxOR thallium flux fluorescence; hits give low values. B-score at 10 µM. 1.2% of 310,000 active;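 active means ratio B-score over 3 SD below the library mean, with starting fluorescence within 5 SD of its mean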;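 further: negative B-score means less thallium flux so channel inhibition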
KCNK3 block: human KCNK3 channel inhibition, primary screen | O14649 | CHO-KCNK3 thallium flux, FluxOR fluorescence; hits give low values | B-score at 10 µM | 0.84% of 340,000 active | AID 602410;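 active means B-score under library mean minus 4 SD, starting fluorescence ratio at most library mean plus 5 SD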;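 further: more negative B-score means stronger inhibition of thallium flux through KCNK3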
hERG protect: compounds protecting human hERG from proarrhythmic drug block. 0.51% of 310,000 active. activation (rescue from dofetilide block), less the hit threshold, % at 10 µM. Q12809. CHO-hERG, FluxOR thallium flux, dofetilide IC70 present;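 active means activation above the mean of controls blocked by dofetilide plus 5 SD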;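 further: thallium influx through hERG after potassium depolarization seen as dye fluorescence rise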
Numbers without * were called inactive; i = inactive; . = not tested or not shown. An excerpt weighted towards active compounds, which were near 4.1% of everything screened.

SMILES	KCC2 mod	KCNQ1 act	KCNQ1 inh	KCNK9 block	KCNK3 block	hERG protect
O=C(NCCN1CCOCC1)c1cc(-c2ccccc2Cl)on1	.	i	i	i	i	5.1*
COc1cccc(C(=O)NC(=S)Nc2ccc([N+](=O)[O-])cc2C)c1	6.6*	i	i	i	i	-10
Cc1ccccc1C(=O)NC1CC2CCCC(C1)N2C(=O)Nc1ccccc1 (centres undefined)	.	i	i	i	i	-5
Cc1ccc2c(CSc3nc4ccccc4c(=O)n3CCCO)cc(=O)oc2c1C	0.1	i	i	-7.4*	i	-11
CSc1nc2ccc(Cl)cc2[nH]1	0.23	i	i	i	i	-9
Cc1ccc(C2(C)NC(=O)N(CC(=O)NCc3ccccc3Cl)C2=O)cc1 (centres undefined)	.	i	i	i	i	-8
CCn1c(=O)c(C(=O)NCCCc2ccccc2)c(O)c2ccccc21	.	i	6*	i	i	-7
CC(C)c1ccc(/C=N/n2c(COc3ccccc3)n[nH]c2=S)cc1	.	16*	i	i	i	-2
CCN1CCN(CC(=O)N2CCCC(C(=O)c3ccc(Oc4ccccc4)cc3)C2)CC1 (centres undefined)	-0.96	i	i	i	i	5.5*
CN(C)CCCN1C(=O)c2oc3ccccc3c(=O)c2C1c1cccs1 (centres undefined)	7.3*	i	i	i	i	-10
CCN1CCN(c2oc(-c3ccccc3)nc2S(=O)(=O)c2ccc(C)cc2)CC1	.	.	.	.	i	.
COc1ccc(NC(=O)CCc2nc3ccccc3c(=O)[nH]2)cc1S(=O)(=O)N1CCCCC1	.	.	.	.	i	.
COc1ccc2nccc(C(N)=O)c2c1	0.32	i	i	i	i	-5
COc1ccc(-c2c(C)nn3c(N4CCCCCC4)cc(C)nc23)cc1OC	.	i	i	i	i	-16
CN(C(=O)c1ccc2ccccc2c1)c1ccccn1	.	i	i	i	i	-4
COc1cc2cc(C(c3nnnn3C3CCCC3)N3CCc4ccccc43)c(=O)[nH]c2cc1OC (centres undefined)	.	i	i	i	i	-6
Cc1ccccc1C1C(C#N)=C2N=C(N)c3c(sc4c3CCCCC4)N2C2=C1C(=O)CCC2 (centres undefined)	.	i	i	-6.8*	i	-16
CC1=C(C(=O)Nc2ccccc2)C(c2ccco2)C(C#N)=C(SCC(=O)OC(C)C)N1 (centres undefined)	-2.9	i	i	i	-9.8*	-25
CSc1nnc(-c2cc(-c3ccc(C)cc3)nc3ccccc23)o1	0.024	i	i	-7.4*	i	-14
Cc1cc(C(=O)NC2CCCc3c2cnn3-c2ccc(C(C)(C)C)cc2)nn1C (centres undefined)	.	i	8*	i	i	-23
CCCCC1CCC(C(=O)N(CCOC)c2c(N)n(CCCC)c(=O)[nH]c2=O)CC1 (centres undefined)	.	i	i	i	i	-12
CC1CCCN(c2ccc(C(=O)Nc3ccc4c(c3)OCO4)cc2[N+](=O)[O-])C1 (centres undefined)	-1.2	i	6*	i	i	-7
COc1ccc(N(CC(=O)NCCc2ccc(OC)c(OC)c2)S(=O)(=O)c2ccc(OC)c(OC)c2)cc1	.	i	i	i	i	-6
CSc1nc2cc(Oc3cccc(Cl)c3Cl)c(Cl)cc2[nH]1	1.5	i	14*	i	-11*	-8
CCOC(=O)c1cc2c(=O)n3ccccc3nc2n(Cc2ccco2)c1=NC(=O)c1cccc(OC)c1	.	i	7*	i	i	-21
SMILES	KCC2 mod	KCNQ1 act	KCNQ1 inh	KCNK9 block	KCNK3 block	hERG protect
CC[C@]12c3[nH]c4cc(-c5ccco5)ccc4c3CCN1C(=O)[C@@H](CC(=O)NCc1ccc(OC)c(OC)c1)C[C@@H]2C(=O)N1CCN(C(=O)c2ccco2)CC1	.	.	.	.	i	.
O=C(Cn1cnc2c(nnn2Cc2ccccc2F)c1=O)N1CCN(c2ccccc2)CC1	.	i	i	i	i	-3
O=C1CCCN1CCCNc1ccc2nnc(CCC(=O)N3CCN(c4ccccc4)CC3)n2n1	.	i	i	i	i	-10
O=C(CC(=O)c1c(F)cccc1Cl)c1ccccc1O	.	i	i	i	i	1
O=C(O)c1ccc(Nc2nc3ccccc3nc2NS(=O)(=O)c2ccc(F)cc2)cc1	.	i	i	i	i	-13
COc1ccc([N+](=O)[O-])cc1NC(=S)NC(NC(=O)C(c1ccccc1)c1ccccc1)C(Cl)(Cl)Cl (centres undefined)	.	i	14*	i	i	-11
COc1cc(OC)c(C(=O)NC23CC4CC(CC(C4)C2)C3)cc1OC	.	i	i	i	i	-4
CCOc1ccccc1NC(=O)C(OC(=O)c1ccccc1NS(=O)(=O)c1cccs1)c1ccccc1 (centres undefined)	0.16	i	i	i	i	-4
CCc1cc(C(=O)N(CC)CC(=O)Nc2ccc(OC)cc2)sc1C	.	.	.	.	i	.
COc1ccc(C(=O)NC(=S)N2CCC(C)CC2)cc1	.	i	i	i	i	8.2*
COc1ccc(-c2c(C)c3ccc(OCC(C)=O)cc3oc2=O)cc1	-1.7	i	i	i	.	5.7*
COc1cc2c(c(O)c1OC)-c1c(cc(OC)c(OC)c1O)[C@@H](OC(=O)c1ccccc1)[C@@](C)(O)[C@@H](C)[C@@H]2OC(C)=O	-0.71	i	i	i	.	4.7*
O=C(NC(=S)Nc1cccc(Cl)c1N1CCCCC1)c1cccs1	1.9	24*	i	i	i	7.2*
O=C(NCCc1ccc(C(F)(F)F)cc1)C1CC(=O)N(Cc2ccccc2)C1 (centres undefined)	.	.	.	.	i	.
CCn1c(=O)c(C(=O)NCc2ccccc2)c(O)c2ccccc21	.	i	i	i	i	-7
C=CCN(C(=O)c1csnn1)C(C(=O)NC1CCCC1)c1ccccc1 (centres undefined)	.	i	i	i	i	-11
CC(C)c1ccc2c(c1)C(c1cccs1)=NNC(c1ccncc1)=N2	-1.7	i	i	-7.4*	i	-5
CC(C)(C)OC(=O)C[C@H]1C/C=C\C[C@H](CC(=O)N(CCO)Cc2ccccc2)C(=O)N2CCC[C@H]2COC1=O	.	.	.	.	i	.
O=C1CN(C(=O)CSc2nc3ccccc3c(=O)n2Cc2ccc(F)cc2)c2ccccc2N1	19*	i	i	i	i	-11
CCC(=O)Nc1ccccc1C(=O)OCC(=O)c1cccc2ccccc12	-0.5	i	i	-7.3*	-11*	-10
COC(=O)c1cc(C)sc1NC(=O)CN1CCN(C(=O)C2CCCO2)CC1 (centres undefined)	.	i	i	i	i	-13
O=S(=O)(/N=C(/Nc1cccc2ccccc12)c1ccccc1)c1ccc(Br)cc1	.	i	i	i	i	-5
CN(Cc1ccccc1)C(=O)COC(=O)c1cncc(Br)c1	-0.88	i	i	i	i	-9
CNC1(C)[C@H]2CC[C@H](C2)C1(C)C (some centres undefined)	.	.	.	.	i	.
Cc1nonc1NC(=O)CSc1cn[nH]n1	.	i	i	i	i	-7
C=CCn1c(Br)nc2c1c(=O)[nH]c(=O)n2C	0.091	i	i	i	i	5.5*
Cc1noc(C)c1NC(=O)N(C)C[C@H]1Oc2ccc(NC(=O)Cc3ccccc3)cc2C(=O)N([C@H](C)CO)C[C@@H]1C	.	.	.	.	i	.
